Source: PubChem BioAssay
Only some compounds are listed: those with a hit (about 1.4% of all), similar ones and a draw of the others.
Thrombin inh – human alpha-thrombin inhibitors, primary screen, counter-screen for coagulation protease inhibitor project, biochemical, 1536-well, fluorogenic AMC substrate; Prothrombin (Homo sapiens), P00734; 0.26% of 220,000 active; AID 1046, 2008; inhibition, % at 5 µM; Boc-VPR-AMC fluorogenic substrate cleavage;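 active = inhibition at or above 40%; inactive = inhibition below 40%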
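System – human alpha-thrombin · Medium – pH 7.5 Tris (50 mM) with NaCl 150 mM, Tween 20 0.05% · Compound – single-point dosing at 5 µM, 0.2% DMSO · Incubation – enzyme reaction carried out at room temperature · Technique – fluorescence of released AMC, ex 355 nm, em 460 nm · Read-out basis – % inhibition of thrombin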
m-calpain inh – inhibitors of pig calpain II, primary screen, biochemical, fluorogenic peptide substrate, 1536-well. 0.37% of 220,000 active. inhibition, % at 16 µM. purified calpain II, 30 min;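 active = inhibition above about 50%, limit read from the data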
FXIa inh – human FXIa protease inhibitors, primary screen, biochemical, 1536-well. Coagulation factor XI (Homo sapiens), P03951. 0.14% of 220,000 active. AID 798, 2007. inhibition, % at 5 µM. purified FXIa, Boc-Glu-Ala-Arg-AMC fluorogenic substrate;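 active = inhibition of at least 40%; inactive = inhibition below 40%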;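 note: fluorescence of freed AMC excited at 355 nm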
Target sequence (P03951 19-387 limits assumed): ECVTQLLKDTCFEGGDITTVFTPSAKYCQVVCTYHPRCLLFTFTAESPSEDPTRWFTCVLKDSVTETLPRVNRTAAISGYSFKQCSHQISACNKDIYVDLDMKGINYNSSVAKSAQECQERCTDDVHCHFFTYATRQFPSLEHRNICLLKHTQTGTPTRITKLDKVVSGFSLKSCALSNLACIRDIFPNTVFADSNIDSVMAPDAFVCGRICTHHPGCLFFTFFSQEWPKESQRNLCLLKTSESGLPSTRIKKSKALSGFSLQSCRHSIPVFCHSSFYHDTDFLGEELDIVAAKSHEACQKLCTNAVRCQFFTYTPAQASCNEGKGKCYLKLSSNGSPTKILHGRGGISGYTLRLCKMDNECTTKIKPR
Target sequence (P03951 388-625 limits assumed): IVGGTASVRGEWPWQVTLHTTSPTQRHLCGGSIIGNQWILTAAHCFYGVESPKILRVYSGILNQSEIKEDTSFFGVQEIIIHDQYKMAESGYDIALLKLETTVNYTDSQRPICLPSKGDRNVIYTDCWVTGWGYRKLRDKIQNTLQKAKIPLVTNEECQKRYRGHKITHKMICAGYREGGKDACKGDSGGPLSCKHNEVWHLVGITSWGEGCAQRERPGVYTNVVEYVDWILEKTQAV
FXIIa inh 1536 – human FXIIa protease inhibitors, primary screen, biochemical, 1536-well; Coagulation factor XII (Homo sapiens), P00748; purified FXIIa, Boc-QGR-AMC fluorogenic substrate, 2 h; inhibition, % at 5 µM; 0.3% of 220,000 active; AID 800, 2007; in the data active = inhibition above about 40%
hK5 inh – human KLK5 protease inhibitors, primary screen, biochemical, 1536-well; Kallikrein-5 (Homo sapiens), Q9Y337; recombinant hK5, fluorogenic AMC substrate cleavage; inhibition, % at 5 µM; 0.59% of 210,000 active; AID 873, 2007;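 active = inhibition of 40% or more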
Each line names hits and unclear results; the compound was inactive in the other large screens.

CSc1ccccc1Sc1cc(C(=O)O)c2ccccc2n1	none
CSc1nc(SCC(=O)O)c2sc3nc(-c4ccccc4)c4c(c3c2n1)CCC4	m-calpain inh 90
COc1ccc(NCc2nnc(SCC(=O)Nc3nc(-c4ccccc4)cs3)n2-c2ccccc2)cc1	none
O=[N+]([O-])c1cccc(S(=O)(=O)Nc2nc3ccccc3nc2Nc2cccc(S(=O)(=O)N3CCCCC3)c2)c1	m-calpain inh 82
CCc1ccccc1NC(=O)c1nnn(CC(=O)Nc2cccc(C)c2)c1N	hK5 inh 43
CCn1c(=S)[nH]c2nc3c(cc2c1=O)CCCC3	hK5 inh 88.4
CCCC(C)NC1=NCCCCC1 (stereo unspecified)	hK5 inh 55.8
CCSc1nnc(N2C(=O)CC(c3ccsc3)C3=C2CC(C)(C)CC3=O)s1 (stereo unspecified)	hK5 inh 52.6
COc1cc(NS(=O)(=O)c2ccc(NC(C)=O)cc2)ncn1	none
COc1ccccc1NC(=O)/C(=C/c1cccs1)NC(=O)c1ccco1	m-calpain inh 54.9
CC(CN1C(C)CCCC1C)OC(=O)c1ccc(Cl)cc1Cl (stereo unspecified)	FXIIa inh 1536 45
Cn1cc(-c2nnc(-c3ccccc3)o2)c2ccccc21	hK5 inh 87
CCOC(=O)c1sc(NC(=O)CSC(=S)N2CCN(C)CC2)nc1C	FXIa inh 44
CC(C)Cc1cc(C(=O)NCCN2CCOCC2)no1	hK5 inh 44
COCCn1c(C)cc(C(=O)COC(=O)CNC(=O)c2ccccc2)c1C	m-calpain inh 58.7
COc1ccc(Nc2c(-c3ccc(OC)cc3)nc3cnccn23)cc1	none
Cc1csc(NC(=O)c2cccn2C)n1	none
O=S(=O)(Nc1ccc(S(=O)(=O)Nc2cccc3ccccc23)cc1)c1ccccc1	none
O=C(CN1CCCCCCC1)Nc1ccc(Cl)cc1Cl	m-calpain inh 88
O=S(=O)(c1cccc(NC(=S)Nc2ccc(Br)cc2Cl)c1)N1CCOCC1	none
O=C(O)c1cccc(N/N=C/C2=C(Cl)c3cc(Cl)ccc3SC2)c1	m-calpain inh 57.7
CC(C)c1ccc(C(=O)NC(=S)NCc2cccnc2)cc1	m-calpain inh 53
O=C(NCc1ccc(F)cc1)c1cc2n(n1)C(C(F)(F)F)CC(C1CC1)N2 (stereo unspecified)	m-calpain inh 66
CCOc1ccc(N(CC(=O)NC(C(C)C)C(C)C)S(=O)(=O)c2ccc(OC)c(OC)c2)cc1	none
Cc1nn2cc(-c3ccc(Cl)cc3)cnc2c1Cl	none
CC(=O)Nc1ccc(NS(=O)(=O)c2ccc(C)cc2)cc1[N+](=O)[O-]	hK5 inh 47
COC(=O)C(=N/Nc1ccccc1C(=O)OC)/C(C)=N/O	none
Cc1ccccc1C(=O)NC1CC(C)(C)NC(C)(C)C1	hK5 inh 58
CCOc1ccccc1/C=C(\NC(=O)c1ccccc1)C(=O)NCCC(=O)O	none
O=C(O/N=C1\CCCCC1c1ccc([N+](=O)[O-])cc1[N+](=O)[O-])c1c(F)cccc1F (stereo unspecified)	m-calpain inh 63
O=C1C2C3c4ccccc4C(c4ccccc43)C2C(=O)N1/N=C/c1cccc(O)c1 (stereo unspecified)	hK5 inh 42
COC(=O)C(C)NC(=O)C1CCCN1S(=O)(=O)c1cc(C)c(Cl)cc1C (stereo unspecified)	FXIIa inh 1536 48, hK5 inh 49
Cc1nc2c(cnn2-c2ccc(Cl)cc2)c(=O)n1-c1ccc(N2CCC(C)CC2)cc1	hK5 inh 54
Cc1ccc(C)c(S(=O)(=O)Nc2ccc(C(=O)NCCc3ccccn3)cc2)c1	none
NNc1nc2ccc(Cl)cc2s1	none
Cc1nc(SCC(=O)Nc2ccccc2)c2oc3ccccc3c2n1	none
CCCCNC(=S)N/N=C/c1cc(C)ccc1C	none
C#CCn1cc(/C=N/Nc2nc3ccccc3[nH]2)c2ccccc21	none
O=C(N/N=C/c1ccc(N2CCOCC2)cc1)C1COc2ccccc2O1 (stereo unspecified)	none
CC(C)NC(=O)C1CCCN(S(=O)(=O)c2cccs2)C1 (stereo unspecified)	none
CC12CCC(C(=O)Nc3ccccc3Cl)(C(Br)C1=O)C2(C)C (stereo unspecified)	none
Nc1cc(S(=O)(=O)N2CCCCC2)ccc1Oc1ccc(Cl)cc1	m-calpain inh 63.5
Cc1cc(Br)ccc1SCC(=O)OCC(=O)c1c(N)n(C)c(=O)n(C)c1=O	m-calpain inh 76.9
O=C(CSc1nnc(CSc2nc3ccccc3s2)o1)NC1CCCCC1	none
Cc1ccc(NC(=O)ON=C2CCCC2)cc1	hK5 inh 43.6
CCOC(=O)NC1(NC2CCCCC2)Oc2ccccc2O1	none
CCC(C)NC(=O)CSc1nc2ccsc2c(=O)n1NC(=O)c1ccccc1 (stereo unspecified)	FXIIa inh 1536 40.5
Cc1ccc(S(=O)(=O)N2CCN(Cc3ccccc3)CC2)c(C)c1N(C)S(=O)(=O)c1ccccc1	none
CC(NC(=O)c1ccc(C(C)(C)C)cc1)C(=O)O (stereo unspecified)	none
COc1ccc(/C=C/C(=O)OCC(=O)Nc2ccc(N3CCOCC3)cc2)cc1	hK5 inh 82
CSc1nc(-c2ccccc2)nn1C(=O)c1ccc(Cl)cc1	Thrombin inh 84.2, hK5 inh 68.0
N#Cc1nc(COc2ccccc2)oc1N1CCN(c2cccc(Cl)c2)CC1	m-calpain inh 56
CCN(CC)C(=O)Cn1cc(C(=O)C(=O)NCc2cccs2)c2ccccc21	none
O=C(Nc1ccc(Cl)c(Cl)c1)c1ccc(Cn2cc(Cl)cn2)cc1	m-calpain inh 53
C/C(=N\OC(=O)NC(C)C)c1sc(-c2ccccc2)nc1C	none
O=C1N=C(c2ccccc2)S/C1=C\c1cccs1	Thrombin inh 61
O=c1[nH][nH]c(=S)n1-c1ccccc1C(F)(F)F	none
CC1CCC2(CC1)SCC(=O)N2c1ccccc1 (stereo unspecified)	hK5 inh 91
CCOC(=O)C(C(=O)NCc1cccc(OC)c1)c1ncc(C(F)(F)F)cc1Cl (stereo unspecified)	FXIIa inh 1536 45
COc1ccc(CNC(=O)C2CCC(CNc3nc(=S)[nH]c4ccccc34)CC2)cc1 (stereo unspecified)	none
O=C(Cc1cccs1)Nc1nnc(Cc2ccc(F)cc2)s1	hK5 inh 76.8
COC(=O)CCN1CCN(S(=O)(=O)c2ccccc2Br)CC1	none
COc1cc(/C=N/n2cnnc2)ccc1OS(=O)(=O)c1ccccc1[N+](=O)[O-]	m-calpain inh 59
CC(CCn1cccn1)NC(=O)CCc1nnc(C2CCCCC2)o1 (stereo unspecified)	none
O=C1CC(c2ccccc2)n2nc(NS(=O)(=O)c3ccccc3)nc2N1 (stereo unspecified)	none
